# Reference: ChEMBL document CHEMBL5108074 (J Med Chem, 2022)
# What was measured:
# [1] = Oral bioavailability in Beagle dog at 1 mg/kg measured upto 24 hrs by LC-MS analysis; type: ADME, organism-based, Canis lupus familiaris; details: in vivo
# Kallikrein-1 = Kallikrein-1 (Homo sapiens, UniProt P06870); assay: Inhibition of human KLK1 preincubated for 5 mins followed by substrate addition by fluorometer analysis
# Coagulation factor XII = Coagulation factor XII (Homo sapiens, UniProt P00748); assay: Inhibition of human factor 12a preincubated for 5 mins followed by substrate addition by fluorometer analysis
# Coagulation factor XII, sequence (P00748 20-372 limits assumed): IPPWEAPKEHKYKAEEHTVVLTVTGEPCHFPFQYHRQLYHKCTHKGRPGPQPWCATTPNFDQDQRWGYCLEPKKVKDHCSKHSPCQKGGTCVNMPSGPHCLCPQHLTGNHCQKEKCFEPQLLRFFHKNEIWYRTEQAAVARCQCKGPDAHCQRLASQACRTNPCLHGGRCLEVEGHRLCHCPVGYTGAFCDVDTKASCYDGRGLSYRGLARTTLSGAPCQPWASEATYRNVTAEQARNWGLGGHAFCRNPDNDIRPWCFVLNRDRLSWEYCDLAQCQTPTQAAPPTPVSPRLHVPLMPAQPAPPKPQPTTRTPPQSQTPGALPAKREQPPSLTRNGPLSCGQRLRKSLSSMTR
# Coagulation factor XII, sequence (P00748 373-615 limits assumed): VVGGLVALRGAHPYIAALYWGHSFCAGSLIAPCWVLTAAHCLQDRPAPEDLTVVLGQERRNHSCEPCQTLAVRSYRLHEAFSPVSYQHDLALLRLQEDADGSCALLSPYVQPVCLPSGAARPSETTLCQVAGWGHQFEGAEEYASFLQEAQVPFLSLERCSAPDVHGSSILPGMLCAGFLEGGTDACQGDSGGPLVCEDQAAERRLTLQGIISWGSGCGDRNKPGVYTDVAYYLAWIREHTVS
# Method in brief: (§1)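 Each protease (commercial, typically purified from human plasma) was preincubated with inhibitor for 5 min, then a fluorogenic substrate specific to that enzyme was added. Cleavage was followed kinetically by fluorometry. IC50 came from a four-parameter logistic fit to the normalized rate of fluorescence increase.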
# Cytochrome P450 3A4 = Cytochrome P450 3A4 (Homo sapiens, UniProt P08684); assay: Inhibition of CYP3A4 in human liver microsomes assessed as reduction in 6beta-hydroxymidazolam metabolite formation using midazolam as substrate incubated for 30 mins in presence of NADPH by LC-MS/MS analysis; type: ADME, Microsome
# Cytochrome P450 3A4, sequence (P08684 whole entry): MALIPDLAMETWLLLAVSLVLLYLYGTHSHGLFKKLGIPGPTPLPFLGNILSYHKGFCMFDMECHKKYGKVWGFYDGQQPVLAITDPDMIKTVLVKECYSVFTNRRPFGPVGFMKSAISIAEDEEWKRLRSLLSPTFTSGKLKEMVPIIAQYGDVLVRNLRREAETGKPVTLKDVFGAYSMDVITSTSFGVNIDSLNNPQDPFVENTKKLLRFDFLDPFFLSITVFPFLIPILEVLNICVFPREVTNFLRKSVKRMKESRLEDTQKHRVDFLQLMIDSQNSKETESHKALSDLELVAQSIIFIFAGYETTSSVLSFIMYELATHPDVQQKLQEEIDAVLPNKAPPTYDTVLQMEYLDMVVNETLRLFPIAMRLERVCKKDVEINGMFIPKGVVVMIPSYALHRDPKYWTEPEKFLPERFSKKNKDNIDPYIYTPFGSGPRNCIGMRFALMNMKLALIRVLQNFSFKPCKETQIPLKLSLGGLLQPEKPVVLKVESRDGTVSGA
# [2] = Oral bioavailability in Sprague-Dawley rat at 10 mg/kg measured upto 24 hrs by LC-MS analysis; type: ADME, organism-based; details: in vivo
# Method in brief: (§2)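 Male Sprague-Dawley rats, two per route, single dose. IV: 1 mg/kg given as 1 mL/kg of a nominal 1 mg/mL formulation in vehicle. PO: 10 mg/kg given as 5 mL/kg of a 2 mg/mL formulation. PK parameters from noncompartmental analysis. Clearance expressed relative to rat liver blood flow of 80 mL/min/kg.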
# [3] = Thermodynamic solubility of the compound in FaSSGF at 100 mg/ml at pH 1.6 measured after 4 hrs; details: pH 1.6, 4 h
# [4] = Thermodynamic solubility of the compound in FaSSGF at 1 mg/ml at pH 1.6 measured after 4 hrs; type: physicochemical; details: buffer, pH 1.6, 4 h
# Method in brief: (§3)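 Compound (nominal 1 or 100 mg/mL as free base) added to biorelevant medium preheated to 37 °C: FaSSGF at pH 1.6 or FaSSIF at pH 6.5. Vortexed, then shaken 4 h at 37 °C (~500 rpm). Centrifuged at 15000g for 10 min at 37 °C. Supernatant diluted and quantified against calibration standards. Crystalline material used where stated.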
# [5] = Apparent permeability of the compound across apical side to basolateral side in human Caco-2 cells incubated for 1 hr by LC-MS/MS analysis; details: caco-2, 1 h
# [6] = Metabolic stability in human liver microsomes assessed as intrinsic clearance per mg of protein measured upto 60 mins in presence of NADPH regenerating system by LC-MS/MS analysis; type: ADME, Microsome; details: microsomes, 1 h
# [7] = Clearance in Beagle dog blood at 1 mg/kg, iv measured upto 24 hrs by LC-MS analysis; type: ADME, organism-based, Canis lupus familiaris; details: whole blood
# [8] = Thermodynamic solubility of the compound in FaSSIF at 1 mg/ml at pH 6.5 measured after 4 hrs; type: physicochemical; details: simulated gi fluid, pH 6.5, 4 h; method in brief: as §3
# Cytochrome P450 2C8 = Cytochrome P450 2C8 (Homo sapiens, UniProt P10632); assay: Inhibition of CYP2C8 in human liver microsomes assessed as reduction in 6 alpha-hydroxypaclitaxel metabolite formation incubated for 30 mins in presence of NADPH by LC-MS/MS analysis; type: ADME, Microsome
# Cytochrome P450 2C8, sequence (P10632 whole entry): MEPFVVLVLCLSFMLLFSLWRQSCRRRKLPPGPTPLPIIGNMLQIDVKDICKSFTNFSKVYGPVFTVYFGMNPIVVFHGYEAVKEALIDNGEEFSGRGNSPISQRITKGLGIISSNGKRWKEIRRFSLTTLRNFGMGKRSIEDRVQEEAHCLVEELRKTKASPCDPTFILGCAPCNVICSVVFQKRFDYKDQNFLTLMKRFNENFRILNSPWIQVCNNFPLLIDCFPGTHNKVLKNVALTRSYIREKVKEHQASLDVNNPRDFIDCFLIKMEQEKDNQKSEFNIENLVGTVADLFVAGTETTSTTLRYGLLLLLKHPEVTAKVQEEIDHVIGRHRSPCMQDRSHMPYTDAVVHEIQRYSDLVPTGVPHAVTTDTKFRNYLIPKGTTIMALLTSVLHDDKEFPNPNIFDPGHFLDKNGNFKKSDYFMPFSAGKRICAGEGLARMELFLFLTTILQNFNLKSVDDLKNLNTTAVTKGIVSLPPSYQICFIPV
# Cytochrome P450 2C9 = Cytochrome P450 2C9 (Homo sapiens, UniProt P11712); assay: Inhibition of CYP2C9 in human liver microsomes assessed as reduction in 4 hydroxy-diclofenac metabolite formation incubated for 30 mins in presence of NADPH by LC-MS/MS analysis; type: ADME, Microsome
# Cytochrome P450 2C9, sequence (P11712 whole entry): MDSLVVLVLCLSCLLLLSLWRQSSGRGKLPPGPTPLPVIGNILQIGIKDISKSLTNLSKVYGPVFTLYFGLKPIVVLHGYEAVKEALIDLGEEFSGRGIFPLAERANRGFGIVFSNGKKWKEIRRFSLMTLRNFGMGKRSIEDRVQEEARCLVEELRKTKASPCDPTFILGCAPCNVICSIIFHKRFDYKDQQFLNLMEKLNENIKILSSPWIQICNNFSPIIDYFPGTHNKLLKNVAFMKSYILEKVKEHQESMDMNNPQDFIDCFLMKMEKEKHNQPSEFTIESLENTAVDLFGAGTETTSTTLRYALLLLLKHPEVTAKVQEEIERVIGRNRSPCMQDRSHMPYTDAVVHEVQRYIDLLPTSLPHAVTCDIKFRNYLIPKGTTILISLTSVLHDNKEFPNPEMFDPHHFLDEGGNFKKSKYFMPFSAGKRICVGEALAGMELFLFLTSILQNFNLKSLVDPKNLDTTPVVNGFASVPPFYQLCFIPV
# Cathepsin G = Cathepsin G (Homo sapiens, UniProt P08311); assay: Inhibition of human Cathepsin G preincubated for 5 mins followed by substrate addition by fluorometer analysis; method in brief: as §1
# Cathepsin G, sequence (P08311 whole entry): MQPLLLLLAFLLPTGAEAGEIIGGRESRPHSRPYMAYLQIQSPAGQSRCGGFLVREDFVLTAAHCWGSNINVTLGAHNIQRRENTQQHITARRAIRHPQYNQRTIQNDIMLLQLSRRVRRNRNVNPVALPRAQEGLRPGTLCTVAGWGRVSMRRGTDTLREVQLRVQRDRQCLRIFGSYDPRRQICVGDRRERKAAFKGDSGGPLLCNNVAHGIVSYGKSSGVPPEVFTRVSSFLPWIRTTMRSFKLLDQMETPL
# Plasminogen = Plasminogen (Homo sapiens, UniProt P00747); assay: Inhibition of human plasmin preincubated for 5 mins followed by substrate addition by fluorometer analysis; method in brief: as §1
# [9] = Volume of distribution at steady state in Beagle dog at 1 mg/kg, po and 1 mg/kg, iv measured upto 24 hrs by LC-MS analysis; type: ADME, organism-based, Canis lupus familiaris; details: in vivo
# Prothrombin = Prothrombin (Homo sapiens, UniProt P00734); assay: Inhibition of human thrombin preincubated for 5 mins followed by substrate addition by fluorometer analysis; method in brief: as §1
# Beta-secretase 1 = Beta-secretase 1 (Homo sapiens, UniProt P56817); assay: Inhibition of human beta-secretase 1 preincubated for 5 mins followed by substrate addition by fluorometer analysis
# [10] = Thermodynamic solubility of the compound in FaSSIF at 1 mg/ml at pH 6.5 using crystalline form of sample measured after 4 hrs; type: physicochemical; details: simulated gi fluid, pH 6.5, 4 h; method in brief: as §3
# Cathepsin D = Cathepsin D (Homo sapiens, UniProt P07339); assay: Inhibition of human Cathepsin D preincubated for 5 mins followed by substrate addition by fluorometer analysis
# Cathepsin D, sequence (P07339 65-162 limits assumed): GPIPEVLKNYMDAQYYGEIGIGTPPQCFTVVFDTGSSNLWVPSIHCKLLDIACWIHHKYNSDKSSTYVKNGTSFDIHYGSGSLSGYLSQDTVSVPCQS
# Cathepsin D, sequence (P07339 169-412 limits assumed): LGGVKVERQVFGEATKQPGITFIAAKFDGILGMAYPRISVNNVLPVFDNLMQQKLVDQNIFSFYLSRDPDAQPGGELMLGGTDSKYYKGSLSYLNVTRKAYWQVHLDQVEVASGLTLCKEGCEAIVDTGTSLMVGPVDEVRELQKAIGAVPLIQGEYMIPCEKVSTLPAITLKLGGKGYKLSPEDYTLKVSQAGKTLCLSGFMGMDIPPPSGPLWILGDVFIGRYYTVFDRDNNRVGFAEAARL
# Trypsin = Trypsin (Homo sapiens, UniProt P07477+P07478+P35030); assay: Inhibition of human trypsin preincubated for 5 mins followed by substrate addition by fluorometer analysis; type: protein assay
# Method in brief: (§4)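 Human proteases, typically purified from plasma, preincubated with compound for 5 min. A protease-specific fluorogenic substrate was then added and cleavage followed kinetically on a fluorometer. IC50 from a four-parameter logistic fit to the normalized rate of fluorescence increase.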
# [11] = Clearance in Beagle dog assessed as liver blood flow at 1 mg/kg, iv measured upto 24 hrs by LC-MS analysis; type: ADME, organism-based, Canis lupus familiaris; details: in vivo
# Renin = Renin (Homo sapiens, UniProt P00797); assay: Inhibition of human renin preincubated for 5 mins followed by substrate addition by fluorometer analysis
# Renin, sequence (P00797 whole entry): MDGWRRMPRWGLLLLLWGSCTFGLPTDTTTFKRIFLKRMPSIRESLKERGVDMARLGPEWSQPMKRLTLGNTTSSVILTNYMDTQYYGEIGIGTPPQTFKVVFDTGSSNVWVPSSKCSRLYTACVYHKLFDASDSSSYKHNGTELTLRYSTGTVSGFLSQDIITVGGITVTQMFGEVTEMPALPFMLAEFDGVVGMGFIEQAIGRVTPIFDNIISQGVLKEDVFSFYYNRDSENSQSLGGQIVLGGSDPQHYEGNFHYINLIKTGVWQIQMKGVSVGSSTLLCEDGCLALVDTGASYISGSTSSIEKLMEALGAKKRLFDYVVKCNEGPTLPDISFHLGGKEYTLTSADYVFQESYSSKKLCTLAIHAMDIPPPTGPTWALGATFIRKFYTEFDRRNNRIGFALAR
# Coagulation factor XI = Coagulation factor XI (Homo sapiens, UniProt P03951); assay: Inhibition of human factor 11a preincubated for 5 mins followed by substrate addition by fluorometer analysis
# Coagulation factor XI, sequence (P03951 19-387 limits assumed): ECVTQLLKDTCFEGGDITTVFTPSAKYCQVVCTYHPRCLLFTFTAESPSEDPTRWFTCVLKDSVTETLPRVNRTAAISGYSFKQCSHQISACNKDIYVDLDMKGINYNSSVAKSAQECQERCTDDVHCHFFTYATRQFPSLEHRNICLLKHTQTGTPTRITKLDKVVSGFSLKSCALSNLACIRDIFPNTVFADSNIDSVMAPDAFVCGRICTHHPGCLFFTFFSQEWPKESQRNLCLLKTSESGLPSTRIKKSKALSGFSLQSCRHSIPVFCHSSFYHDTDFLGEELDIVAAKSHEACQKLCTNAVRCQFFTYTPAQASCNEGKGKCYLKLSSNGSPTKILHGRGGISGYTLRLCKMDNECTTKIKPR
# Coagulation factor XI, sequence (P03951 388-625 limits assumed): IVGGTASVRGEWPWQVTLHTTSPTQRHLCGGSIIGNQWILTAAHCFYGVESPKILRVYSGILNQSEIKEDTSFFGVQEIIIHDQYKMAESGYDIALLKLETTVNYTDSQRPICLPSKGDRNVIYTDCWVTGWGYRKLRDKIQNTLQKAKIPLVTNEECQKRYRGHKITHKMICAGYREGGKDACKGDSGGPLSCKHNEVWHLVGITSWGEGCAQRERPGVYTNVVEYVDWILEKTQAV
# Method in brief: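 Enzyme from the selectivity panel of serine proteases, typically purified from human plasma. The inhibitor was preincubated with the enzyme for 5 min before a protease-specific fluorogenic substrate was added. Substrate cleavage was followed kinetically. IC50 came from a four-parameter logistic fit to the normalized rate of fluorescence increase.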
# [12] = Clearance in Sprague-Dawley rat assessed as liver blood flow at 1 mg/kg, iv measured upto 24 hrs by LC-MS analysis; type: ADME, organism-based; details: in vivo; method in brief: as §2
# [13] = Clearance in Sprague-Dawley rat blood at 1 mg/kg, iv measured upto 24 hrs by LC-MS analysis; type: ADME, organism-based; details: whole blood; method in brief: as §2
# [14] = Half life in Beagle dog at 1 mg/kg, po and 1 mg/kg, iv measured upto 24 hrs by LC-MS analysis; type: ADME, organism-based, Canis lupus familiaris; details: in vivo
# [15] = biological target: Tissue-type plasminogen activator (Homo sapiens, UniProt P00750); assay: Inhibition of human tissue plasminogen activator preincubated for 5 mins followed by substrate addition by fluorometer analysis; method in brief: as §1
# Tryptase = Tryptase (Homo sapiens, UniProt Q9BZJ3+Q15661+Q9NRR2); assay: Inhibition of human tryptase preincubated for 5 mins followed by substrate addition by fluorometer analysis; type: protein assay; method in brief: as §4
# Cytochrome P450 2C19 = Cytochrome P450 2C19 (Homo sapiens, UniProt P33261); assay: Inhibition of CYP2C19 in human liver microsomes assessed as reduction in 4-hydroxymephenytoin metabolite formation incubated for 30 mins in presence of NADPH by LC-MS/MS analysis; type: ADME, Microsome
# Cytochrome P450 2C19, sequence (P33261 whole entry): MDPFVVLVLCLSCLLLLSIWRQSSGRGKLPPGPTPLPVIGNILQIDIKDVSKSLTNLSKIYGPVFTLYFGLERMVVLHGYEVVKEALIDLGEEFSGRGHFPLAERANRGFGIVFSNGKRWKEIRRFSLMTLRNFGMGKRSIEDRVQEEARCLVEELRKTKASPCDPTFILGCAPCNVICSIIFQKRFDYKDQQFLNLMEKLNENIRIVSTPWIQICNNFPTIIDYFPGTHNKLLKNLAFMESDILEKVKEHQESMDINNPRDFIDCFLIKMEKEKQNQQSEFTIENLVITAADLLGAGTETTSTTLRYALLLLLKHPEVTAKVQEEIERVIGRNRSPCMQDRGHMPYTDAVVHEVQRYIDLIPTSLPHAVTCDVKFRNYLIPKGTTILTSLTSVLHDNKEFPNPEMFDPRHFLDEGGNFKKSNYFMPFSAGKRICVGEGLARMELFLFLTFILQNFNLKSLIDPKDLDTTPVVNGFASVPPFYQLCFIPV
# [16] = Genotoxicity in Salmonella typhimurium by non-GLP bacterial mutagenicity Ames test; type: toxicity; details: salmonella enterica subsp. enterica serovar typhimurium
# [17] = Half life in Sprague-Dawley rat at 10 mg/kg, po and 1 mg/kg, iv measured upto 24 hrs by LC-MS analysis; type: ADME, organism-based; details: in vivo; method in brief: as §2
# Kallikrein-1, sequence (P06870 whole entry): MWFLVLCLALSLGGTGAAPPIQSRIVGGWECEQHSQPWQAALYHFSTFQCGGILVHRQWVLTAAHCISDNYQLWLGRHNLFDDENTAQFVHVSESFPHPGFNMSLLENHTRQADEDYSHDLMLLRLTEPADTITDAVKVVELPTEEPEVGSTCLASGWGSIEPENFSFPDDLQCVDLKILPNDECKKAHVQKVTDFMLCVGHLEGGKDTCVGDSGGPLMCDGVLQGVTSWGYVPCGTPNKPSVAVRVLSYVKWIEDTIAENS
smiles,measurement,setting,value
COCc1nn(Cc2ccc(Cn3ccccc3=O)cc2)cc1C(=O)NCc1nccc(OC)c1F [SEBETRALSTAT],F,[1],34%
same,IC50,Kallikrein-1,> 40 µM
same,IC50,Coagulation factor XII,> 40 µM
same,IC50,Cytochrome P450 3A4,> 25 µM
same,F,[2],82%
same,Therm_solubility,[3],11000 µg/mL
same,Therm_solubility,[4],> 1000 µg/mL
same,Papp,[5],9 10^-6 cm/s
same,microsomal intrinsic clearance,[6],14 µL/min
same,clearance,[7],10.9 mL/min/kg
same,Therm_solubility,[8],220 µg/mL
same,IC50,Cytochrome P450 2C8,> 25 µM
same,IC50,Cytochrome P450 2C9,> 25 µM
same,IC50,Cathepsin G,> 10 µM
same,IC50,Plasminogen,> 40 µM
same,Vdss,[9],0.65 L/kg
same,IC50,Prothrombin,> 40 µM
same,IC50,Beta-secretase 1,> 10 µM
same,Therm_solubility,[10],110 µg/mL
same,IC50,Cathepsin D,> 10 µM
same,IC50,Trypsin,> 40 µM
same,LBF,[11],33%
same,IC50,Renin,> 10 µM
same,IC50,Coagulation factor XI,> 40 µM
same,LBF,[12],26%
same,clearance,[13],20.9 mL/min/kg
same,t1/2,[14],1 h
same,IC50,[15],> 10 µM
same,IC50,Tryptase,> 10 µM
same,IC50,Cytochrome P450 2C19,> 25 µM
same,Activity,[16],Non-Toxic
same,t1/2,[17],1 h
